ChEMBL document CHEMBL1126031, “1,2,3-trisubstituted cyclopropanes as conformationally restricted peptide isosteres: application to the design and synthesis of novel renin inhibitors” (J Med Chem, 1992)

Experiments:
Renin (Homo sapiens) = target: T1, Renin (Homo sapiens) (UniProt P00797); assay: In vitro potency to inhibit human plasma renin at a pH of 7.4 and at 1*10e-6 M concentration; type: cell-free
T1 sequence (whole entry): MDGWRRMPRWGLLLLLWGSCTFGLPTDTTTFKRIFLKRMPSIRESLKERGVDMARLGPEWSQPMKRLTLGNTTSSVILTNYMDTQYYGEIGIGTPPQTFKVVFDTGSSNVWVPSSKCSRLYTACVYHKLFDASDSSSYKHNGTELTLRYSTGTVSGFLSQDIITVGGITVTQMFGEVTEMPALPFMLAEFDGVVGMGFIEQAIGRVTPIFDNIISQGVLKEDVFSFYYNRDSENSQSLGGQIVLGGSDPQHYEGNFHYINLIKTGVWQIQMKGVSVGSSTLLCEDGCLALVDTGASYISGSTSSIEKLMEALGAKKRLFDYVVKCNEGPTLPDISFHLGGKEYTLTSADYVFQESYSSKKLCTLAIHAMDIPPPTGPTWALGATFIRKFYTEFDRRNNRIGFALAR

Renin [1] = target: T2, Renin (Homo sapiens, UniProt P00797); assay: In vitro inhibition of purified human renin at a pH of 6.0.
T2 sequence (P00797 whole entry): T1 sequence (whole entry)
Outline: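 Purified human renin, assayed at pH 6.0 by a procedure from earlier work.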

Renin [2] = target: T2, Renin; assay: In vitro potency against human plasma renin at pH 7.4; type: cell-free
Outline: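 Renin in human plasma, assayed at pH 7.4 by a procedure from earlier work.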

[3] = Half life of the compound

Compound	inhibition (Renin (Homo sapiens))	IC50 (Renin [1])	IC50 (Renin [2])	half-life [3]
CC(C)C[C@H](O)[C@H](O)[C@H](CC1CCCCC1)NC(=O)[C@H](Cc1cscn1)NC(=O)[C@@H]1[C@@H](Cc2ccccc2)[C@H]1C(=O)N1CCOCC1	30%	25 nM	> 1000 nM	
CC(C)C[C@H](O)[C@H](O)[C@H](CC1CCCCC1)NC(=O)[C@H](Cc1cscn1)NC(=O)[C@H]1[C@H](C(=O)N2CCOCC2)[C@H]1c1ccccc1		200 nM		
CC(C)C[C@H](O)[C@H](O)[C@H](CC1CCCCC1)NC(=O)[C@H](Cc1cscn1)NC(=O)[C@H](CC(=O)N1CCOCC1)Cc1ccccc1		150 nM		
CC(C)C[C@H](O)[C@H](O)[C@H](CC1CCCCC1)NC(=O)[C@H](Cc1cscn1)NC(=O)[C@H]1[C@H](Cc2ccccc2)[C@@H]1C(=O)N1CCOCC1		10 nM	370 nM	
CC(C)C[C@H](O)[C@H](O)[C@H](CC1CCCCC1)NC(=O)[C@H](Cc1cscn1)NC(=O)[C@H]1[C@H](C(=O)N2CCOCC2)[C@@H]1c1ccccc1		0.7 nM	20 nM	> 5 h
CCOC(=O)N[C@@H](Cc1ccc(I)cc1)C(=O)N[C@@H](CC(C)C)C(=O)N[C@@H](CC1CCCCC1)[C@@H](O)[C@@H](O)CC(C)C		2.4 nM	300 nM	
CC(C)C[C@H](O)[C@H](O)[C@H](CC1CCCCC1)NC(=O)[C@H](Cc1cscn1)NC(=O)[C@@H]1[C@H](Cc2ccccc2)[C@H]1C(=O)N1CCOCC1		120 nM		
CC(C)C[C@H](O)[C@H](O)[C@H](CC1CCCCC1)NC(=O)[C@H](Cc1cscn1)NC(=O)[C@@H]1[C@@H](C(=O)N2CCOCC2)[C@H]1c1ccccc1		120 nM		
CC(C)C[C@@H]1[C@@H](C(=O)N[C@@H](Cc2cscn2)C(=O)N[C@@H](CC2CCCCC2)[C@@H](O)[C@@H](O)CC(C)C)[C@@H]1C(=O)N1CCOCC1		2.1 nM	41 nM	
CC(C)C[C@H](O)[C@H](O)[C@H](CC1CCCCC1)NC(=O)[C@H](Cc1cscn1)NC(=O)[C@H]1[C@@H](Cc2ccccc2)[C@@H]1C(=O)N1CCOCC1		27 nM		
CC(C)C[C@H](O)[C@H](O)[C@H](CC1CCCCC1)NC(=O)[C@H](Cc1cscn1)NC(=O)[C@@H]1[C@@H](C(=O)N2CCOCC2)[C@@H]1c1ccccc1		120 nM		
CC[C@@H]1[C@H](C(=O)N[C@@H](Cc2cscn2)C(=O)N[C@@H](CC2CCCCC2)[C@@H](O)[C@@H](O)CC(C)C)[C@H]1C(=O)N1CCOCC1		92 nM		
CC(C)C[C@H](O)[C@H](O)[C@H](CC1CCCCC1)NC(=O)[C@H](Cc1cscn1)NC(=O)C1[C@@H](c2ccccc2)[C@H]1c1ccccc1 (stereo not given in full)		1.1 nM	810 nM	
CC(C)C[C@@H]1[C@H](C(=O)N[C@@H](Cc2cscn2)C(=O)N[C@@H](CC2CCCCC2)[C@@H](O)[C@@H](O)CC(C)C)[C@H]1C(=O)N1CCOCC1		33 nM		
CC[C@@H]1[C@@H](C(=O)N[C@@H](Cc2cscn2)C(=O)N[C@@H](CC2CCCCC2)[C@@H](O)[C@@H](O)CC(C)C)[C@@H]1C(=O)N1CCOCC1		10 nM	230 nM	
CC(C)C[C@H]1[C@H](C(=O)N[C@@H](Cc2cscn2)C(=O)N[C@@H](CC2CCCCC2)[C@@H](O)[C@@H](O)CC(C)C)[C@H]1C(=O)N1CCOCC1		44 nM		
CC(C)C[C@H](O)[C@H](O)[C@H](CC1CCCCC1)NC(=O)[C@H](Cc1cscn1)NC(=O)[C@@H](CC(=O)N1CCOCC1)Cc1ccccc1		0.36 nM	8.3 nM	
CC(C)C[C@H](O)[C@H](O)[C@H](CC1CCCCC1)NC(=O)[C@H](Cc1cscn1)NC(=O)C(Cc1ccccc1)Cc1ccccc1		0.47 nM	54 nM	
CC(C)C[C@H]1[C@@H](C(=O)N[C@@H](Cc2cscn2)C(=O)N[C@@H](CC2CCCCC2)[C@@H](O)[C@@H](O)CC(C)C)[C@@H]1C(=O)N1CCOCC1	46%	19 nM	> 1000 nM	
CC[C@H]1[C@H](C(=O)N[C@@H](Cc2cscn2)C(=O)N[C@@H](CC2CCCCC2)[C@@H](O)[C@@H](O)CC(C)C)[C@H]1C(=O)N1CCOCC1		200 nM		
CC[C@H]1[C@@H](C(=O)N[C@@H](Cc2cscn2)C(=O)N[C@@H](CC2CCCCC2)[C@@H](O)[C@@H](O)CC(C)C)[C@@H]1C(=O)N1CCOCC1		16 nM	610 nM	
